Type in all cases: functional, organism-based
Experiment [1] has as its system Paracentrotus lividus. The experiment in a line: In vivo antiproliferative activity in sea urchin embryos assessed as cleavage alteration up to 4 uM measured after 2.5 to 5.5 hrs post fertilization. The method, boiled down: (§1)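 Fertilized sea urchin eggs, cultured at room temperature in filtered seawater with paddle agitation (60 rpm), were exposed as a monolayer (up to 2000 embryos/mL) 8−20 min after fertilization to 2-fold serial dilutions. Compounds came from 10 mM DMSO stocks diluted 10-fold in 96% EtOH, with final DMSO ≤0.05% and EtOH ≤1%. Cleavage alteration was scored microscopically at 2.5−5.5 h post-fertilization. The threshold concentration is the lowest dose giving 100% alteration.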

Experiment [2] concerns Paracentrotus lividus. The experiment in a line: In vivo antiproliferative activity in sea urchin embryos assessed as cleavage alteration at 2 uM measured after 2.5 to 5.5 hrs post fertilization. In a few lines: as §1
For experiment [3], the system named is Paracentrotus lividus. Nature of the experiment: In vivo antiproliferative activity in sea urchin embryos assessed as cleavage alteration at 4 uM measured after 2.5 to 5.5 hrs post fertilization. The method, boiled down:
as §1

The test system of experiment [4] is Paracentrotus lividus. The experiment in a line: In vivo antiproliferative activity in sea urchin embryos assessed as cleavage alteration at 1 uM measured after 2.5 to 5.5 hrs post fertilization. In a few lines:
as §1

The source made the active and inactive calls.

For `COc1ccc(-c2cccc3cc(OC)c4c(c23)OCO4)cc1`, in the experiment with Paracentrotus lividus [1], the result was inactive.

`COc1ccc(C(O)CC(O)Cc2cc(OC)c3c(c2OC)OCO3)cc1` (stereo not given): the result in the experiment on Paracentrotus lividus [2] was Active.

For the compound `COc1ccc(-c2cccc3c(OC)c(OC)c(OC)c(OC)c23)cc1`, the outcome in the experiment on Paracentrotus lividus [1] was inactive.

For `COc1ccc(-c2cccc3cc4c(c(OC)c23)OCO4)cc1`, the result with Paracentrotus lividus [3] was Active.

On to `COc1ccc(C(=O)CC(O)Cc2ccc3c(c2)OCO3)cc1` (stereo not given), for which the result in the experiment with Paracentrotus lividus [1] was inactive.

Consider `COc1ccc(C2CC(O)Cc3c(OC)c4c(c(OC)c32)OCO4)cc1` (stereo not given), for which the outcome with Paracentrotus lividus [1] was inactive.

In the case of `COc1ccc(-c2cccc3c(OC)c4c(c(OC)c23)OCO4)cc1`, in the experiment with Paracentrotus lividus [1], the result was inactive.

Take `COc1ccc(C(=O)CC(O)Cc2cc(OC)c3c(c2)OCO3)cc1` (stereo not given): the outcome in the experiment with Paracentrotus lividus [1] was inactive.

Take `COc1ccc(-c2cccc3c(OC)c(OC)c4c(c23)OCO4)cc1`: the outcome in the experiment on Paracentrotus lividus [4], in the experiment with Paracentrotus lividus [2] and in the experiment with Paracentrotus lividus [3] was Active.

For `COc1ccc(-c2cccc3cc4c(cc23)OCO4)cc1`, the result with Paracentrotus lividus [1] was inactive.

Consider `COc1cc(-c2cccc3cc4c(cc23)OCO4)cc(OC)c1OC`, for which the result in the experiment on Paracentrotus lividus [2] and with Paracentrotus lividus [3] was Active.

Consider `COc1ccc(C(N)CC(O)Cc2cc(OC)c3c(c2OC)OCO3)cc1` (stereo not given), for which the result in the experiment on Paracentrotus lividus [1] was inactive.

The values above are taken from ChEMBL document CHEMBL4477161, “Facile Synthesis of Natural Alkoxynaphthalene Analogues from Plant Alkoxybenzenes” (J Nat Prod, 2016).
